The source of these data is ChEMBL document CHEMBL3259808, “Optimization of antitrypanosomatid agents: identification of nonmutagenic drug candidates with in vivo activity” (J Med Chem, 2014).

A short description of the series: Selectivity index, ratio of IC50 for mouse J774.1 cells to IC50 for Trypanosoma cruzi Sylvio X-10 amastigotes. The format is toxicity. The settings on record: read-out: Ratio IC50. The procedure, abridged:
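J774.1 macrophages grown in DMEM with 10% heat-inactivated FCS and allowed to attach 48 h, then exposed 48 h at 37 °C to 12.5–400.0 μM. Triplicates. MTT 0.1 mg/mL for 3 h, read at 560 nm; IC50 by linear regression against the solvent control. SI = IC50 J774.1 / parasite IC50 (Sylvio X-10 amastigotes or Tulahuen 2 epimastigotes, the latter measured by A600 growth inhibition at day 5).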

In the case of `Br.C=CCn1c(-c2ccc(Cl)cc2)cs\c1=N/N=C/C=C/c1ccco1.O`, the selectivity ratio was more than 200.
